14-3-3 Bad PPI: inhibitors of 14-3-3 zeta/Bad binding, primary screen, biochemical, TR-FRET, bovine 14-3-3 zeta; 14-3-3 protein zeta/delta (Bos taurus), P63103; TR-FRET 14-3-3zeta/Dy647-pBad peptide displacement, 1 h; inhibition, % at 21.7 µM; actives 0.71% (n = 220,000); AID 781, 2007;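 active = inhibition above about 70%, limit read from the data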
eIF4E-4G inh: eIF4E–eIF4G protein interaction inhibitors, primary screen, biochemical, uHTS, TR-FRET, eIF4GI fragment | Eukaryotic translation initiation factor 4E (Mus musculus) + Eukaryotic translation … | TR-FRET eIF4E-eIF4GI(517-606) binding, 2 h | inhibition, % at 21.7 µM | actives 0.37% (n = 220,000) | AID 782, 2007
RBBP9 inh: human RBBP9 inhibitors, primary screen, biochemical, fluorescence polarization, FP-Rh probe, HTS; recombinant RBBP9; inhibition, % at 7.94 µM; AID 1515, 2009; Serine hydrolase RBBP9 (Homo sapiens), O75884; actives 0.2% (n = 220,000);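 active = inhibition above the campaign mean of all tested compounds plus 3 SD, cut at about 14% in these data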
Target sequence (O75884 whole entry, looked up): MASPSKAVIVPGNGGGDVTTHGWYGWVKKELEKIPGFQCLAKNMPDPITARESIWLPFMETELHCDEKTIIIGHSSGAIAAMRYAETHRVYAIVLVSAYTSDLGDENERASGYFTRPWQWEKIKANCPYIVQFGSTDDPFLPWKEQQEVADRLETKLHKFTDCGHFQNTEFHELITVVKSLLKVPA
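system = RBBP9 protein | input = RBBP9 at 2.5 µM in dispensed solution, before mixing | measured by = fluorescence polarization (mP), excitation 525 nm, emission 598 nm | incubation = enzyme-compound preincubation 30 min, then probe labeling 45 min, 25 °C | buffer or medium = Tris-NaCl-Pluronic buffer, pH 8.0 | compound = single dose 7.94 µM | also added = FP-Rh probe, 375 nM dispensing solution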
EBV gp42 block: Epstein-Barr virus gp42 inhibitors, primary screen, biochemical, uHTS, fluorescence polarization. Glycoprotein 42 (Epstein-Barr virus (strain AG876)), Q1HVG2. AID 1085, 2008. Fluorescence polarization binding assay, mP read-out. inhibition, % (tested at 21.74 µM). actives 0.42% (n = 220,000); in the data active = inhibition above about 50%
Target sequence (Q1HVG2 whole entry, looked up): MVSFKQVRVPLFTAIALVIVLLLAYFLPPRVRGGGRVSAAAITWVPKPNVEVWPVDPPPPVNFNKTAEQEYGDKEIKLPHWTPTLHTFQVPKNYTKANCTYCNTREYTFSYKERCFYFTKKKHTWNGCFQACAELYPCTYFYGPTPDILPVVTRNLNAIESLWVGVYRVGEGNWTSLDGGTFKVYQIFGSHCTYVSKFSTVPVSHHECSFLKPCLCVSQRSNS
NCF1 inh: p47phox/p22phox peptide binding inhibitors, primary screen, biochemical, uHTS, NADPH oxidase regulatory subunit. fluorescence polarization, 2 h. actives 0.53% (n = 220,000). inhibition, % at 24.7 µM
WT yeast gro inh: growth inhibition of WT strain, primary screen, mitochondrial fusion inhibitor project, WT and mutant strains, chemical genetic; actives 2.1% (n = 190,000); inhibition, % at 10 µM; mitochondrial fusion phenotypic screen; in the data active = inhibition above about 58%; tested in S. cerevisiae
Numbers stand for hits; - = inactive; . = not tested or not shown; [ ] = another dose, or the depositor's remark. Rows were chosen to be rich in hits. Some 3.7% of all compounds tested hit in one or more screens of this group.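 The calls were made as follows, unless noted: active = inhibition above about 30% (limit read from the data); inactive = the rest.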

SMILES	14-3-3 Bad PPI	eIF4E-4G inh	RBBP9 inh	EBV gp42 block	NCF1 inh	WT yeast gro inh
C(=N\Nc1nc(N2CCCCCC2)nc(N2CCCCCC2)n1)/c1ccccc1	-	-	-	-	-	68
O=S(=O)(c1ccc(-c2ccon2)s1)N1CCN(c2ccccn2)CC1	-	-	-	-	-	.
Cc1ccc(C)c(N2CCN(C(=O)C34CC5CC(C3)CC(n3nnc(C)n3)(C5)C4)CC2)c1	-	-	-	-	-	.
CC(=O)Nc1ccc(OCCC[n+]2ccccc2)cc1	-	-	-	-	-	-
O=C(Nc1ccc(-c2nc3cc(NC(=O)c4cccs4)ccc3o2)cc1)c1cccs1	73.8[fluorescence artefact?]	-	-	-	-	-
CC(C)N(Cc1nc(-c2ccccc2)no1)C(=O)C(C)(C)C	-	-	-	-	-	-
COc1ccccc1NC(=S)NCCSc1ccc(Cl)cc1	-	33	-	-	-	78
O=C(OC1CCCCC1)c1ccc2c(c1)C1C=CCC1C(C(=O)O)N2 (configuration not stated)	-	62.3[fluorescence artefact?]	-	87.6	39.5	-
CCCCCc1ccc(C(=O)CCCC)c(=S)[nH]1	-	-	-	-	-	66
O=C(CC1C(=O)NCCN1C(=S)Nc1ccccc1)Nc1ccc2c(c1)OCCO2 (configuration not stated)	-	-	-	-	-	-
Cc1c(O)ccc2c(O)c(NC(=O)c3ccc4c(c3)CCC(C)(C)O4)c(=O)oc12	-	-	-	-	-	.
CC1CCCCN1C(=O)C1CCCCN1S(=O)(=O)c1cccc([N+](=O)[O-])c1 (configuration not stated)	-	-	-	-	-	.
CC[C@@H](C)[C@H](NC(=O)OC(C)(C)C)c1nnc(S(=O)(=O)Cc2cc(C)ccc2C)o1	-	-	-	-	-	66
O=C1CCCN1c1ccc(S(=O)(=O)Oc2cccc(Cl)c2)cc1[N+](=O)[O-]	-	-	-	-	-	-
COc1cc(-c2noc(-c3ccccc3C(=O)NCc3ccco3)n2)cc(OC)c1OC	-	-	-	-	42	-
CCOC(=O)C1CCN(CC(=O)Nc2cc(C)nn2-c2nc3ccccc3s2)CC1	-	-	-	-	-	74
CCCCNC(=S)N/N=C/c1cc(C)ccc1C	-	-	-	-	-	66.5
COc1cc(-c2nc3ccc4ccccc4c3c3c2CCC3)cc(OC)c1O	-	-	-	-	-	98
Cc1cccc(-n2c(=O)c3c(n4cnnc24)-c2ccccc2CC32CCCCC2)c1	-	-	-	-	-	74
NS(=O)(=O)c1ccc(-c2ccc(/C=C3\SC(=S)N(C4CCS(=O)(=O)C4)C3=O)o2)cc1 (configuration not stated)	-	-	-	-	36	.
Cc1ccc(S(=O)(=O)N2CCCCC2)cc1NC(=O)Cn1c(=O)cnc2ccccc21	-	-	-	-	-	-
Cc1cc(C)c(-c2noc(C(=O)OC(C)(C)C)c2C(=O)OC(C)(C)C)c(C)c1	-	-	-	-	-	65.6
COc1ccccc1NC(=O)c1sc2nc(Cc3ccccc3)cc(C(F)(F)F)c2c1N	-	-	-	73.9	-	-
CCCN(CC1CC1)C(=S)Nc1ccc(Oc2ccccc2)cc1	-	-	-	-	-	-
Cn1c(=O)c2c(ncn2CC(=O)N/N=C/c2c[nH]c3ccccc23)n(C)c1=O	-	-	-	-	-	.
SMILES	14-3-3 Bad PPI	eIF4E-4G inh	RBBP9 inh	EBV gp42 block	NCF1 inh	WT yeast gro inh
CC(C)(C)OC(=O)N[C@@H](Cc1ccccc1)c1nnc(S(=O)(=O)Cc2cccc(F)c2)o1	-	-	-	-	-	-
Cc1nnc(NC(=O)c2sc3nc(-c4cccs4)cc(C(F)(F)F)c3c2N)s1	-	-	-	-	-	70.5
CC(C)(C)c1ccc(-c2noc(-c3ccno3)n2)cc1	-	-	-	-	-	.
CCCNC(=O)C12CCC(C)(c3nc4cc(C)c(C)cc4nc31)C2(C)C (configuration not stated)	-	-	-	-	-	-
O=S(=O)(Nc1ccc(N=Nc2ccccc2)cc1)c1ccccc1	-	-	-	-	-	-
Brc1ccc(C2=CC(c3cccs3)n3ncnc3N2)cc1 (configuration not stated)	-	-	-	161	-	68
COc1ccc(NC(=O)c2cc(-c3ccco3)nc3ccccc23)cc1S(=O)(=O)N1CCOCC1	-	38	-	-	-	.
